The list is not random: actives were taken first. Their share in the collection is about 3.7%.
XBP1 UPR activ: adaptive UPR (XBP1) activation. CHO-XBP1 luciferase reporter, IRE1-XBP1 UPR activation, luminescence; percent of tunicamycin response, DMSO as zero. activation, % at 20 µM. 0.33% of 330,000 active;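 active means versus positive control, 20 µM dose yields 30% or more activation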;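 further: 100% = tunicamycin at 10 µg/mL and 0% = DMSO only wells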
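assay system = CHO-XBP1 luciferase reporter cells | amount = 1000 cells/well | buffer or medium = F12 plus 10% FBS | compound dosing = single point, 20 µM final compound, 1% DMSO | incubation = 16-18 h cell attachment at 37 °C, then 6 h compound exposure | detection = Steady-Glo luminescence read | controls = tunicamycin 10 µg/mL and vehicle-only wells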
Dynein cargo inh: dynein cargo transport inhibition. 3617.4 mouse cells, GR-EGFP nuclear translocation imaging; test concentration mostly 20 µM; stimulated with dexamethasone, 1 µM; hits give low values. AID 1381. 0.47% of 220,000 active. z-score, hits read low;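 active means plate z-score of nuclear minus cytoplasmic receptor signal below a set negative limit, without overly bright fluorescence or cell loss, cut at about -3.5 in these data, passing the limit was not always enough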;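 further: z-score of nuclear minus cytoplasmic ring GR-EGFP intensity difference per well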
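Buffer or medium: tet-free medium with charcoal-stripped serum / Also added: dexamethasone agonist, 1.0 µM final, for 30 min / Timing: induction 48 h, compound 1 h, agonist 30 min / Measured by: high-content fluorescence imaging after fixation / Read-out: nuclear-to-cytoplasmic GR-EGFP distribution per well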
MDM2 E3 inh: Mdm2 E3 ligase (human) inhibition. 0.11% of 210,000 active. AID 1230. signal enhancement, % at 5 µM. cell-based MDM2 ubiquitination luciferase reporter, 2 h; 0 = plate control, 100 = twice control, blank-subtracted. Q00987;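 active means signal enhancement of 30% or more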;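 further: luminescence tracks abundance of the self-degrading MDM2-luciferase fusion protein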
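Test system: stable mammalian line carrying autodegrading MDM2–luciferase fusion reporter; quantity: 2000 cells in each well; times: 4 h cell settling then 2 h compound exposure, 37 °C; detection: luminescence with SteadyLite reagent, 15 min at room temperature; evaluation: percent signal gain over controls, blank-subtracted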
Mdm2 MdmX PPI: human Mdm2/MdmX binding inhibition; O15151+Q00987; SaOS-2 split-luciferase Mdm2/MdmX complementation, luminescence; inhibition, % at 8 µM; 3% of 330,000 active; AID 485346;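 active means inhibition of at least 50% at 8 µM in the primary screen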
Target sequence (O15151 whole entry, looked up): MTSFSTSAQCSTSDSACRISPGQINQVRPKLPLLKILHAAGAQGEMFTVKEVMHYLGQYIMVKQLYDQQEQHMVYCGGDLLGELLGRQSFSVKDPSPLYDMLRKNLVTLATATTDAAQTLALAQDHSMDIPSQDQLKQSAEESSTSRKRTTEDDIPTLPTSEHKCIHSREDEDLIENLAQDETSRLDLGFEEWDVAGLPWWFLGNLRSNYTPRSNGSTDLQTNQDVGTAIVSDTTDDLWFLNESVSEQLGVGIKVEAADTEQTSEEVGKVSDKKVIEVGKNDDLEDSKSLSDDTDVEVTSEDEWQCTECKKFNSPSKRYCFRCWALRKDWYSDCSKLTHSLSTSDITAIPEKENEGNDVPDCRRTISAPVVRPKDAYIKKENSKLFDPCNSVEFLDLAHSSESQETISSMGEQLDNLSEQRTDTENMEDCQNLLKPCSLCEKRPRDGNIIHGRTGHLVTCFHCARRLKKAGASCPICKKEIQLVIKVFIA
Target sequence (Q00987 whole entry, looked up): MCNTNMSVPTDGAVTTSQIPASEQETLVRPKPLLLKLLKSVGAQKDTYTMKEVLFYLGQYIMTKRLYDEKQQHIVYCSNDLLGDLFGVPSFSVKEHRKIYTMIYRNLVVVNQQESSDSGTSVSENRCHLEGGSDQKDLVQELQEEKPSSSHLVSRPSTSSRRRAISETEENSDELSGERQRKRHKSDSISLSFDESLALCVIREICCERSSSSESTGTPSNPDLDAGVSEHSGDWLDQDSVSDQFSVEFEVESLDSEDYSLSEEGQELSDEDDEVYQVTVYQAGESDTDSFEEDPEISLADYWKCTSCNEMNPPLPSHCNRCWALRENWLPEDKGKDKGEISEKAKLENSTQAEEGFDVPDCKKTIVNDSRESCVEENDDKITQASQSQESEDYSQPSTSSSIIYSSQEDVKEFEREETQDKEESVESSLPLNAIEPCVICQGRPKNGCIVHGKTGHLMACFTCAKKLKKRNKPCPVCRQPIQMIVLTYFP
UPR CHOP act: apoptotic UPR (CHOP) activation | CHO-CHOP luciferase reporter, luminescence; percent of tunicamycin response over DMSO baseline | activation, % at 10 µM | 0.34% of 330,000 active | AID 449763;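 active means at 10 µM dose, activation of 40% or more, normalized to positive control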;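 further: 100% = tunicamycin at 10 µg/mL and 0% = DMSO alone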
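System: CHO CHOP reporter cells. Amount: 500 cells per well. Buffer or medium: F12 medium, 10% FBS. Compound dosing: one dose, 10 µM in 0.5% DMSO. Incubation: 6 h compound exposure at 37 °C after overnight seeding. Technique: Steady-Glo luciferase luminescence. Benchmarks: tunicamycin and DMSO controls.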
Beta2AR agonist: activates human beta-2 adrenergic receptor causing internalization; P07550; Am2.2-beta2AR cells, FAP receptor internalization, flow cytometry; response, % (test concentration not listed); 0.43% of 340,000 active;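 active means response above a set limit, near 3 SD of response in nonfluorescent compounds, cut at about 42% in these data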
Mdm2 MdmX conf: human Mdm2/MdmX binding inhibition, confirmed; shares compounds with Mdm2 MdmX PPI; 55% of 10,000 active; luminescent assay; AID 489028; inhibition, % at 8 µM; in the data active means inhibition above about 40%
FLuc counter: full-length luciferase inhibition in Mdm2/MdmX counter-screen | shares compounds with Mdm2 MdmX PPI | SaOS-2 full-length luciferase counterscreen, luminescence | inhibition, % at 8 µM | 77% of 6,200 active | AID 504607;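 active means mean inhibition at 8 µM reaching about 37%, which flags the compound as non-specific, limit read from the data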;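 further: p53-null SaOS-2 cells with luciferase driven by a doxycycline-inducible promoter; compound on cells about two nights before reading with doxycycline added after day one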
Beta2AR ag CP1: human beta-2 adrenergic receptor agonism, cherry pick; shares compounds with Beta2AR agonist; Am2.2-beta2AR cells, FAP surface receptor, flow cytometry; hits give low values; percent response (surface receptor), % at 10 µM; 25% of 1,100 active; AID 540358;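 active means surface receptor percent response at or below 58%, roughly 3 SD from nonfluorescent compounds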
B2AR FAP counter: counter-screen for beta-2AR agonists: fluorescence in Am2.2 cells. shares compounds with Beta2AR agonist. FAP fluorogen flow cytometry, fluorescence counterscreen; hits give low values. calls only at 10 µM. 1,100 tested, under 10 active;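 active means percent response below a set limit in fluorescence channel 1 and below 50% in channel 8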
Numbers without * were called inactive; i = inactive; · = no result shown; + = active, no number.

SMILES	XBP1 UPR activ	Dynein cargo inh	MDM2 E3 inh	Mdm2 MdmX PPI	UPR CHOP act	Beta2AR agonist	Mdm2 MdmX conf	FLuc counter	Beta2AR ag CP1	B2AR FAP counter
N=c1n(Cc2ccc(Cl)cc2)c2ccccc2n1CC(O)COc1ccccc1 (stereo unspecified)	8	-0.096	11	88*	1	43*	37	88*	19*	i
OCCCNc1ncnc2scc(-c3ccc(Cl)cc3)c12	3	·	·	71*	-1	4	60*	33	·	·
COc1ccc(/C=C/C(=O)OCC(=O)c2ccc3c(c2)NC(=O)CO3)cc1	1	-0.5	-13	92*	1	7	13	·	·	·
COc1ccc(CNC(=O)CN2C(=O)CSc3ccc(S(=O)(=O)N4CCOCC4)cc32)c(OC)c1	-3	·	·	3	0	-2	·	·	·	·
CCC1(c2ccccc2)NC(=O)N(CC(=O)NCc2ccc(C)cc2)C1=O (stereo unspecified)	-2	·	·	29	0	5	·	·	·	·
O=C1NCN(c2ccccc2)C12CCN(CCCC(c1ccc(F)cc1)c1ccc(F)cc1)CC2	3	-0.32	-9	99*	2	49*	52*	73*	82	i
Cc1ccc(S(=O)(=O)c2ccc([N+](=O)[O-])cn2)cc1	-9	·	·	96*	-10	65*	88*	52*	73	i
COc1ccccc1OC(=O)c1cc2ccccc2oc1=O	-1	·	·	21	2	-14	·	·	·	·
C=CC[C@H](CC(=O)NCCO)C(=O)NC[C@@H](OC(=O)[C@@H](CC=C)Cc1ccc(F)cc1)c1ccccc1	0	·	·	26	0	8	·	·	·	·
COCCCN(CCC#N)C(=O)c1c(-c2c(Cl)cccc2Cl)noc1C	-2	0.15	-2	-12	-1	-2	·	·	·	·
O=C(CCS(=O)(=O)c1ccccc1)Nc1nc2c(s1)COc1ccccc1-2	-2	-0.61	-7	63*	1	59*	10	·	101	i
COc1cc2c(cc1OC)CN(C(=O)/C=C/c1ccc([N+](=O)[O-])cc1)CC2	-2	·	·	32	0	13	·	·	·	·
COc1ccc(-c2cc(C(=O)N(C)CC(=O)Nc3ccccc3C(F)(F)F)c3ccccc3n2)cc1OC	·	·	·	·	·	14	·	·	·	·
CN1CCN(c2nc3c(c(=O)[nH]c(=O)n3C)n2Cc2ccccc2)CC1	-1	·	·	11	6	-3	·	·	·	·
COc1ccc(C(=O)O/N=C(\N)c2ccccc2Cl)cc1OC	2	·	·	86*	4	6	44*	112*	·	·
O=c1c(O)c(-c2ccccc2)oc2ccccc12	·	·	·	·	·	-2	·	·	·	·
Cc1cc(C)nc(NS(=O)(=O)c2ccc(NC(=O)COc3ccccc3)cc2)n1	-1	-1.1	-4	15	0	118*	·	·	122	i
C/C(=N\NC(=S)NCc1ccccc1)c1ccc(Cl)s1	2	0.41	0	-1	-1	0	·	·	·	·
c1cc2c(cc1C1CCCCC1)c1c3n2CCCNC3CCC1 (stereo unspecified)	8	-5.8	-4	98*	32	44*	48*	2	101	i
O=C(CCNS(=O)(=O)c1ccc(Br)cc1)NNC(=O)C1COc2ccccc2O1 (stereo unspecified)	-1	·	·	5	-1	0	·	·	·	·
CCOC(=O)c1ccc(N2CCOCC2)c(NC(=O)c2c(-c3ccccc3)noc2C)c1	1	-0.075	-7	60*	0	-4	67*	54*	·	·
CN(C)CCCN(C(=O)CCc1ccccc1)c1nc2ccc(Br)cc2s1	6	4.2	-7	58*	2	44*	37	52*	120	i
COc1cc(/C=N/NC(=O)c2ccc(COc3cc(C)ccc3C(C)C)cc2)cc(OC)c1O	-3	0.66	-6	27	-1	-6	·	·	·	·
COc1ccc(CCNCC(O)Cn2c3ccccc3c3ccccc32)cc1OC (stereo unspecified)	9	0.48	-9	92*	-1	48*	37	55*	53*	i
COc1cc2c(cc1OC)CN(C(=O)CCNC(=O)c1ccc(Br)cc1)CC2	-2	·	·	22	-1	-1	·	·	·	·
SMILES	XBP1 UPR activ	Dynein cargo inh	MDM2 E3 inh	Mdm2 MdmX PPI	UPR CHOP act	Beta2AR agonist	Mdm2 MdmX conf	FLuc counter	Beta2AR ag CP1	B2AR FAP counter
Cc1ccc2c(c1)-n1c(nc3cc(Cl)ccc3c1=O)C(CC(C)C)NC2=O (stereo unspecified)	3	·	·	-33	2	·	·	·	·	·
O=[N+]([O-])c1ccc(-[n+]2ccc3ccccc3c2)c([N+](=O)[O-])c1	-7	·	·	100*	-5	47*	56*	5	40*	i
c1ccc(Nc2nc(NCc3ccco3)c3ccccc3n2)cc1	21	0.51	2	78*	18	18	2	·	80	i
COc1ccc(Cc2nnc(NC(=O)c3ccccc3Cl)s2)cc1OC	-2	·	·	7	-2	-1	·	·	·	·
COc1ccccc1CNS(=O)(=O)c1ccc(Cl)s1	-1	·	·	-18	2	7	·	·	·	·
COc1ccc(/C=N/NC(=O)CC(=O)NCc2cccnc2)cc1[N+](=O)[O-]	-4	·	·	12	0	3	·	·	·	·
COc1ccccc1-c1cc(C(F)(F)F)nc(S(=O)(=O)CCCC(=O)NC(C)C)n1	-7	-1.6	-12	100*	21	98*	97*	31	54*	i
Cc1nn(-c2ccccc2)c(N2CCCC2)c1/C=N/NC(=O)c1cc2ccccc2cc1O	-1	-0.38	-10	36	-1	8	·	·	·	·
Cc1ccc(Cn2c(N)c(S(=O)(=O)c3cccs3)c3nc4ccccc4nc32)cc1	0	1.1	-19	20	5	52*	·	·	74	i
CC(C)C(=O)NC(c1cccc([N+](=O)[O-])c1)c1ccc2cccnc2c1O (stereo unspecified)	0	·	·	81*	7	6	90*	52*	·	·

Bioassay records (PubChem)
